MIC data for five compounds are collected here from ChEMBL document CHEMBL1141461, “Polyene antibiotics from Streptomyces mediocidicus” (2007).

Structures are written as SMILES. Values after ≈ are worked out from the molar mass of the structure shown.

Common to all, as to assay type: functional
One experiment relates to Aspergillus niger. As to the kind of experiment: Antifungal activity against Aspergillus niger GC 3091.
Experiment [1] deals with Candida parapsilosis. As to the kind of experiment: Antifungal activity against Candida parapsilosis GC 3075. Conditions: Lodderomyces parapsilosis. The procedure, abridged: (§1)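 Yeast MIC by broth microdilution in RPMI-1640. Agent at final 0.03-128 µg/mL, yeast inoculum 0.5-2.5 × 10^3 cfu/mL. MIC read after 48 h incubation at 30 °C.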
The test system of experiment [2] is Candida albicans. As to the kind of experiment: Antifungal activity against Candida albicans GC 3064. The essentials: as §1
In the next experiment the test system is Kluyveromyces marxianus. Nature of the experiment: Antifungal activity against Candida pseudotropicalis GC 3070. The procedure, abridged:
as §1

For experiment [3], the system named is Candida albicans. As to the kind of experiment: Antifungal activity against Candida albicans GC 3066. The procedure, abridged:
as §1

In the next experiment the test system is Clavispora lusitaniae. As to the kind of experiment: Antifungal activity against Candida lusitaniae GC 3068. The procedure, abridged: as §1
Experiment [4] has as its system Candida tropicalis. As to the kind of experiment: Antifungal activity against Candida tropicalis GC 3081. The procedure, abridged:
as §1

Another experiment concerns Aspergillus fumigatus. Nature of the experiment: Antifungal activity against Aspergillus fumigatus GC 3092.
The test system of experiment [5] is Candida tropicalis. As to the kind of experiment: Antifungal activity against Candida tropicalis GC 3080. The essentials:
as §1

Experiment [6] relates to Candida parapsilosis. Nature of the experiment: Antifungal activity against Candida parapsilosis GC 3074. Conditions: Lodderomyces parapsilosis. The procedure, abridged: as §1
Another experiment concerns Pichia kudriavzevii. As to the kind of experiment: Antifungal activity against Candida Krussii GC 3067. The procedure, abridged: as §1
For experiment [7], the system named is Candida albicans. Nature of the experiment: Antifungal activity against Candida albicans GC 3065. The essentials: as §1
Another experiment relates to Diutina rugosa. Nature of the experiment: Antifungal activity against Candida rugosa GC 3077. The essentials: as §1
Experiment [8] deals with Candida parapsilosis. Nature of the experiment: Antifungal activity against Candida parapsilosis GC 3076. The conditions noted are these: Lodderomyces parapsilosis. The essentials: as §1

As usually defined, the MIC is the lowest concentration found to suppress growth. Lower therefore signals greater potency. Consider `C\C(=C/C=C/C=C/CC/C=C/C(C)C(O)C(C)C(O)/C=C/C=C/C=C/C=C/C=C/C=C/CC(OS(=O)(=O)O)C(C)C(=O)CC(O)CC(O)/C=C/CC(O)CC(O)CC(O)/C=C/CC(O)CC(O)/C=C/CC(O)CC(O)CCCN)C(=O)O` (stereo not given) [MEDIOMYCIN A], for which the MIC against Aspergillus niger was 1 µg/mL (≈ 0.85 µM); in the experiment on Candida parapsilosis [1], 16 µg/mL (≈ 13.6 µM); with Candida albicans [2] it was 2 µg/mL (≈ 1.7 µM); with Kluyveromyces marxianus, 1 µg/mL (≈ 0.85 µM); in the experiment with Candida albicans [3], 4 µg/mL (≈ 3.4 µM); against Clavispora lusitaniae it was 2 µg/mL (≈ 1.7 µM). Further, the MIC was 8 µg/mL (≈ 6.8 µM) against Candida tropicalis [4]; 128 µg/mL (≈ 109 µM) against Aspergillus fumigatus; 16 µg/mL (≈ 13.6 µM) against Candida tropicalis [5]; 16 µg/mL (≈ 13.6 µM) against Candida parapsilosis [6]; 2 µg/mL (≈ 1.7 µM) against Pichia kudriavzevii; 2 µg/mL (≈ 1.7 µM) in the experiment on Candida albicans [7]. Further, the MIC against Diutina rugosa was 2 µg/mL (≈ 1.7 µM); against Candida parapsilosis [8], 16 µg/mL (≈ 13.6 µM).
For the compound `C[C@@H]1[C@H](O)[C@@H](C)/C=C/C=C/C=C/C=C/C=C/C=C/C=C/[C@H](O[C@@H]2O[C@H](C)[C@@H](O)[C@H](N)[C@@H]2O)C[C@@H]2O[C@](O)(C[C@@H](O)C[C@@H](O)[C@H](O)CC[C@@H](O)C[C@@H](O)CC(=O)O[C@H]1C)C[C@H](O)[C@H]2C(=O)O` [AMPHOTERICIN B], the minimum inhibitory concentration (MIC) came to 0.25 µg/mL (≈ 0.271 µM) against Aspergillus niger; 0.5 µg/mL (≈ 0.541 µM) against Candida parapsilosis [1]; 0.5 µg/mL (≈ 0.541 µM) with Candida albicans [2]; 0.25 µg/mL (≈ 0.271 µM) against Kluyveromyces marxianus; 0.25 µg/mL (≈ 0.271 µM) against Candida albicans [3]; 0.25 µg/mL (≈ 0.271 µM) against Clavispora lusitaniae. Also, the MIC in the experiment on Candida tropicalis [4] was 0.5 µg/mL (≈ 0.541 µM); against Aspergillus fumigatus, 0.25 µg/mL (≈ 0.271 µM); in the experiment with Candida tropicalis [5] it was 0.5 µg/mL (≈ 0.541 µM); against Candida parapsilosis [6] it was 0.25 µg/mL (≈ 0.271 µM); with Pichia kudriavzevii, 0.5 µg/mL (≈ 0.541 µM); in the experiment with Candida albicans [7], 0.25 µg/mL (≈ 0.271 µM). The MIC in the experiment on Diutina rugosa and in the experiment on Candida parapsilosis [8] was 0.5 µg/mL (≈ 0.541 µM) in each case.
As to `COC(=O)/C(C)=C/C=C/C=C/CC/C=C/C(C)C(O)C(C)C(O)/C=C/C=C/C=C/C=C/C=C/C=C/CC(OS(=O)(=O)O)C(C)C(=O)CC(O)CC(O)/C=C/CC(O)CC(O)CC(O)/C=C/CC(O)CC(O)/C=C/CC(O)CC(O)CCCN` (stereo not given), the MIC was more than 128 µg/mL in the experiment with Aspergillus niger; more than 128 µg/mL with Candida parapsilosis [1]; 16 µg/mL (≈ 13.4 µM) in the experiment on Candida albicans [2]; 8 µg/mL (≈ 6.72 µM) with Kluyveromyces marxianus; 32 µg/mL (≈ 26.9 µM) with Candida albicans [3]; 16 µg/mL (≈ 13.4 µM) against Clavispora lusitaniae. The minimal inhibitory concentration (MIC) in the experiment on Candida tropicalis [4] was 32 µg/mL (≈ 26.9 µM); with Aspergillus fumigatus it was more than 128 µg/mL; against Candida tropicalis [5], 16 µg/mL (≈ 13.4 µM); in the experiment with Candida parapsilosis [6] it was 128 µg/mL (≈ 108 µM); against Pichia kudriavzevii, 8 µg/mL (≈ 6.72 µM); with Candida albicans [7], 16 µg/mL (≈ 13.4 µM). Moreover, the values for the MIC against Diutina rugosa and against Candida parapsilosis [8] were 8 µg/mL (≈ 6.72 µM) and more than 128 µg/mL, respectively.
For the compound `C\C(=C/C=C/C=C/CC/C=C/C(C)C(O)C(C)C(O)/C=C/C=C/C=C/C=C/C=C/C=C/CC(O)C(C)C(=O)CC(O)CC(O)/C=C/CC(O)CC(O)CC(O)/C=C/CC(O)CC(O)/C=C/CC(O)CC(O)CCCN)C(=O)O` (stereo not given) [MEDIOMYCIN B], the MIC was 1 µg/mL (≈ 0.912 µM) against Aspergillus niger; 4 µg/mL (≈ 3.65 µM) against Candida parapsilosis [1]; 1 µg/mL (≈ 0.912 µM) against Candida albicans [2]; 1 µg/mL (≈ 0.912 µM) against Kluyveromyces marxianus; 1 µg/mL (≈ 0.912 µM) in the experiment on Candida albicans [3]; 2 µg/mL (≈ 1.82 µM) in the experiment on Clavispora lusitaniae. The MIC was found to be 2 µg/mL (≈ 1.82 µM) with Candida tropicalis [4]; 16 µg/mL (≈ 14.6 µM) in the experiment on Aspergillus fumigatus; 2 µg/mL (≈ 1.82 µM) against Candida tropicalis [5]; 2 µg/mL (≈ 1.82 µM) against Candida parapsilosis [6]; 1 µg/mL (≈ 0.912 µM) in the experiment with Pichia kudriavzevii; 1 µg/mL (≈ 0.912 µM) against Candida albicans [7]. The figures for the MIC against Diutina rugosa and in the experiment with Candida parapsilosis [8] were 1 µg/mL (≈ 0.912 µM) and 2 µg/mL (≈ 1.82 µM), respectively.
In the case of `C\C(=C/C=C/C=C/CC/C=C/C(C)C(O)C(C)C(O)/C=C/C=C/C=C/C=C/C=C/C=C/CC(OS(=O)(=O)O)C(C)C(=O)CC(O)CC(O)/C=C/CC(O)CC(O)CC(O)/C=C/CC(O)CC(O)/C=C/CC(O)CC(O)CCCNC(=N)N)C(=O)O` (stereo not given) [CLETHRAMYCIN], the MIC in the experiment with Aspergillus niger was 4 µg/mL (≈ 3.28 µM); in the experiment with Candida parapsilosis [1] it was 16 µg/mL (≈ 13.1 µM); in the experiment with Candida albicans [2], 4 µg/mL (≈ 3.28 µM); in the experiment on Kluyveromyces marxianus, 2 µg/mL (≈ 1.64 µM); in the experiment on Candida albicans [3] it was 4 µg/mL (≈ 3.28 µM); in the experiment with Clavispora lusitaniae, 4 µg/mL (≈ 3.28 µM). In addition, the MIC against Candida tropicalis [4] is 8 µg/mL (≈ 6.57 µM); in the experiment with Aspergillus fumigatus, more than 128 µg/mL; in the experiment on Candida tropicalis [5] it was 16 µg/mL (≈ 13.1 µM); against Candida parapsilosis [6], 16 µg/mL (≈ 13.1 µM); in the experiment on Pichia kudriavzevii it was 2 µg/mL (≈ 1.64 µM); with Candida albicans [7], 4 µg/mL (≈ 3.28 µM). Further, the MIC in the experiment with Diutina rugosa stood at 4 µg/mL (≈ 3.28 µM); in the experiment on Candida parapsilosis [8], 16 µg/mL (≈ 13.1 µM).
